Runt-CBFb FRET: blocks binding of human RUNX1 Runt domain to CBFb. Q01196+Q13951. Cerulean-Runt/Venus-CBFb FRET ratio 530/480, 1 h. inhibition, % at 20 µM. 220,000 tested, 0.46% active. AID 1496;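 active = inhibition over about 50% at 20 µM in the single-dose screen, limit read from the data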;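 also: 0% = DMSO wells and 100% = excess unlabeled CBFb competitor control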
Target sequence (Q01196 whole entry, looked up, the tested form may be a part): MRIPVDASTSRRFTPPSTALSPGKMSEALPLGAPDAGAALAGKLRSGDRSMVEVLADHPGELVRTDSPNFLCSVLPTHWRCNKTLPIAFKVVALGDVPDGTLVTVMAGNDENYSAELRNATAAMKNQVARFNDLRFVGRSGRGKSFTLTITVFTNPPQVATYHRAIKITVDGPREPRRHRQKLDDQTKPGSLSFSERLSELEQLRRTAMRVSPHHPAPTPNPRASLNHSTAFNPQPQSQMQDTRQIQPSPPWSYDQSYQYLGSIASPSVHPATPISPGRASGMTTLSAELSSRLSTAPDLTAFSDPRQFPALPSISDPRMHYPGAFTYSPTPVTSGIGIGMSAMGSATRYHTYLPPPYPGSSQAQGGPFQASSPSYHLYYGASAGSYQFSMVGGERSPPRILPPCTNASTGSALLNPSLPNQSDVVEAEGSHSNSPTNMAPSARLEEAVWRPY
Target sequence (Q13951 whole entry, looked up, the tested form may be a part): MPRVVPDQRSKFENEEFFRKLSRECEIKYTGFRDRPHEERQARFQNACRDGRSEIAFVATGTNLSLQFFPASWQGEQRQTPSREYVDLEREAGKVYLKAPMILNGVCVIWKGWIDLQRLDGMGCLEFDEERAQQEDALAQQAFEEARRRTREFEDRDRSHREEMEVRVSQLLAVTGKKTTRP
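Assay system: Cerulean-Runt domain fusion protein, energy donor; Signal: fluorescence energy transfer, 422 nm excitation, 530/480 nm emission; Timing: 1 h compound exposure, room temperature; Control set: unlabeled CBFb; Medium: Tris buffer pH 7.5 with salts and BSA; Compound: single test concentration of 20 µM, 1% DMSO final; Probe or stimulus: Venus-CBFb 100 nM.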
Runt-SMMHC FRET: Runt domain-CBFb-SMMHC interaction inhibition. Cerulean-Runt/Venus-CBFb-SMMHC FRET ratio 530/480, 1 h. inhibition, % at 20 µM. 220,000 tested, 0.74% active. AID 1434;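 active = mean inhibition across duplicate retests at 20 µM reaching about 50%, limit read from the data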;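 also: 0% = DMSO wells and 100% = wells with excess untagged CBFb-SMMHC; inhibitors lower the FRET ratio by blocking Runt binding to CBFb-SMMHC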
TNF necrop inh: inhibitors of TNF-alpha induced necroptosis in Jurkat FADD-/- cells | Jurkat FADD-/- TNF necroptosis rescue, ATP luminescence, 24 h; 0 = TNF only, 100 = no-TNF cells | activation (protection from cell death), % at 10 µM | 220,000 tested, 0.068% active;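 active = activation, meaning protection from cell death, of at least 50% relative to plate controls; inactive = activation below 50%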;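 also: necroptosis triggered by 40 ng/mL TNF-alpha added together with compound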
zVAD death inh: L929 zVAD cell death inhibition. L929 zVAD necroptosis rescue, ATP luminescence, 24 h; with zVAD 60 µM. viability rescue, % at 10 µM. 220,000 tested, 0.38% active. AID 1377;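 active = activation, scaled between plate controls, above about 75%, limit read from the data; inactive = activation under that limit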;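 also: 0% = zVAD with DMSO and 100% = DMSO alone without zVAD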
Hck-Nef inh: blocks Nef-activated human Hck kinase; P08631; Recombinant Hck-YEEI plus Nef, Z-Lyte FRET kinase assay; inhibition, % at 20 µM; 220,000 tested, 0.68% active; AID 463187;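 active = Hck-Nef kinase inhibition above about 50%, limit read from the data; inactive = inhibition below that limit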;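 also: 0% = DMSO with Hck plus Nef and 100% = Hck alone without Nef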
RanGTP-Imp inh: disruptors of Ran-importin-beta complex formation – biochemical, FRET, CFP-Ran, YFP-importin-beta, homogeneous, primary screen; cell-free CFP-Ran/YFP-importin-beta FRET ratio; inhibition, % (no concentration beside the values); 300,000 tested, 1.1% active; AID 2216;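 active = more than half of the replicate wells show a fall in the fluorescence ratio signal beyond about 16%, limit read from the data, passing the limit was not always enough; inconclusive = exactly half of the replicate wells pass the set limit; inactive = fewer than half of replicates pass the limit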;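 also: 0% = DMSO wells and 100% = Ran loaded with GDP instead of GTP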
YIC counter: counter-screen: alters YIC FRET probe signal. shares compounds with RanGTP-Imp inh. Purified YIC probe, intramolecular FRET ratio YFP/CFP. IC50, µM. 1,000 tested, 40% active. AID 435026;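 active = fitted half-maximal inhibitory concentration no more than tenfold above the top dose tested; inconclusive = flat fit with 30 to 70% activity, or poor fit; inactive = half-maximal concentration beyond tenfold above the top dose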
Starred values were filed as active, the others as inactive; ? = inconclusive; . = no result shown. Sampled rows, rich in hits. Any-hit rate of the full collection: about 2.1%.

SMILES	Runt-CBFb FRET	Runt-SMMHC FRET	TNF necrop inh	zVAD death inh	Hck-Nef inh	RanGTP-Imp inh	YIC counter
N#CC(c1nc2ccccc2nc1N1CCCC1)S(=O)(=O)c1ccccc1 (stereo unspecified)	-36.1	-108.1	-0.3	2.2	10.4	4.0	.
O=C(Cc1ccccc1)NNc1c2ccccc2nc2ccccc12	17.1	19.8	1.0	2.2	5.2	34.2*	>50
O=C(Cc1ccccc1C(=O)O)Nc1cccc2ccccc12	.	.	.	.	.	21.1*	>50
S=c1[nH]c2ccc3ccccc3c2[nH]1	-14.7	6.7	-0.1	3.7	21.4	17.1*	>50
CCn1c(=O)cc(N2CCCCC2)[nH]c1=O	1.4	0.1	-2.8	-0.1	1.5	23.4*	>50
COc1cccc(C(=O)/C=C/Nc2cc(C)ccc2O)c1	-5.9	-31.6	-16.1	-0.1	1.0	30.0*	>50
N#Cc1c(-c2ccc3c(c2)OCO3)ccn2nc(-c3cccc(C(F)(F)F)c3)nc12	-6.3	30.3	-2.9	7.8	5.2	20.3*	21.9*
Cc1cccc2[nH]c3c(N4CC=C(c5ccc(F)cc5)CC4)ncnc3c12	-0.2	2.1	-5.0	-0.3	19.0	1.9	.
CCOC(=O)C1=C(C)N(C)C(=S)NC1c1c(OCC)ccc2ccccc12 (stereo unspecified)	-1.8	0.5	-0.2	-0.8	24.9	3.2	.
Cc1cccc(-c2cccc(NC(=O)C3CCCN(C(=O)c4csc(C)n4)C3)c2)c1 (stereo unspecified)	.	.	.	.	.	1.8	.
CN(C)S(=O)(=O)c1cc(NC(=O)CNCCN2CCOCC2)ccc1Cl	-0.1	1.0	2.5	-0.4	-1.0	6.0	.
COc1ccc(-c2c(C)c3ccc(O)cc3oc2=O)cc1OC	.	.	.	.	.	20.0*	34.3*
O=C(CN1CCN(C/C=C/c2ccccc2)CC1)NC(=O)NC1CCCCC1	-2.6	-0.1	0.7	1.4	18.2	28.7*	>50
O=C1CCC(C(=O)Nc2cccc(Oc3ccccc3)c2)=NN1	-0.5	3.8	-4.8	-0.7	16.1	0.7	.
CC(C)(C)NC(=O)C(c1ccco1)N(Cc1ccc(F)cc1)C(=O)c1snc(C(N)=O)c1N (stereo unspecified)	-3.7	1.7	-1.6	0.8	4.2	28.4*	>50
CCN1CCCc2cc(CN(CCN3CCOCC3)C(=S)Nc3ccc(C)cc3)ccc21	-2.4	0.2	0.7	1.2	-18.5	1.0	.
O=C(O)CC(NC(=O)c1cccc([N+](=O)[O-])c1)c1ccc2c(c1)OCO2 (stereo unspecified)	-1.0	0.1	1.1	3.6	23.7	1.8	.
Cc1oc2cc(O)ccc2c(=O)c1-c1nncn1-c1ccccc1	32.2	92.9*	-0.9	0.5	-4.9	37.3*	14.1*
CC(=O)c1sc2nc(C)c3c(c2c1N)CCCC3	43.8	89.8*	-3.8	16.8	28.6	31.5*	14.4*
COCCNC(=S)N1CCCN(c2nc3cc(C)ccc3cc2C#N)CC1	.	.	.	.	.	17.6*	30.6*
COc1ccccc1NC(=O)CN1CCN(CC(=O)Nc2ccc(F)cc2)CC1	0.2	-5.3	0.7	-1.2	-9.0	.	.
CCCNC(=O)N1CCN(S(C)(=O)=O)CC1	2.7	-0.6	-0.4	1.5	22.1	1.3	.
Cc1cc(S(=O)(=O)N2CCOCC2)ccc1OCC(=O)Nc1ccc(Br)cc1F	.	.	.	.	.	-2.9	.
CNS(=O)(=O)c1ccc2c3c(cccc13)C(=O)N2C	.	.	.	.	.	4.9	.
Cc1ccccc1N1CCN(C2CCCN(C(=O)CCC3(C)CC3)C2)CC1 (stereo unspecified)	.	.	.	.	.	3.9	.
Cc1cc(=O)[nH]c(SCC(=O)NN(c2ccccc2)c2ccccc2)n1	1.0	-7.8	1.1	1.7	4.9	4.4	.
CC[n+]1c(C)cc(C)n1-c1ccccc1	-1.2	8.6	-0.7	-0.3	-19.1	-1.8	.
CCNC(=O)/C(C#N)=C/c1c(N2CCCCCC2)nc2ccccn2c1=O	.	.	.	.	.	1.3	.

High-throughput results: PubChem, several laboratories
